The results in this text go back to ChEMBL document CHEMBL1158519, “Syntheses and antibacterial activity studies of new oxazolidinones from nitroso Diels-Alder chemistry” (2010).

Each structure is given as a SMILES string.

Format in all cases: functional
What all share (conditions): read-out: DIZ

Experiment [1] relates to Escherichia coli. Kind of experiment: Antimicrobial activity against Escherichia coli X580 at 2 mM after overnight incubation by agar diffusion method.
The subject of experiment [2] is Pseudomonas aeruginosa. Kind of experiment: Antimicrobial activity against Pseudomonas aeruginosa K799/61 mutant at 2 mM after overnight incubation by agar diffusion method. The method in brief:
(§1)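 Agar well diffusion: 50 µl of a 2.0 mM solution in 1:9 DMSO:MeOH placed in 9 mm wells cut in nutrient agar or Mueller Hinton II agar; plates incubated 37 °C for 24 h, then inhibition zone diameter measured in mm. Zones scored as clear, partially clear, unclear (many colonies inside) or faint. Ciprofloxacin positive control at 5 µg/mL in water.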

In experiment [3] the test system is Pseudomonas aeruginosa. Kind of experiment: Antimicrobial activity against wild type Pseudomonas aeruginosa K799 at 2 mM after overnight incubation by agar diffusion method. The method in brief: (§2)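 Agar diffusion: 9 mm wells cut in Standard I Nutrient Agar or Mueller Hinton II agar, each loaded with 50 µl of a 2.0 mM compound solution in 1:9 DMSO:MeOH. Ciprofloxacin was run as control at 5 µg/mL in H2O. Plates were incubated at 37 °C for 24 h, and the inhibition zone diameter was read in mm. Zones were flagged as partially clear, unclear with colonies, or faint.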
A general note: In agar diffusion tests the substance spreads into inoculated agar from a disc or well.

A further experiment concerns Bacillus subtilis. Kind of experiment: Antimicrobial activity against Bacillus subtilis ATCC 6633 at 2 mM after overnight incubation by agar diffusion method. The method in brief:
as §2

In experiment [4] the test system is Staphylococcus aureus. Kind of experiment: Antimicrobial activity against wild type Staphylococcus aureus SG 511 at 2 mM after overnight incubation by agar diffusion method. Put shortly: as §2
Experiment [5] concerns Enterococcus faecalis. Kind of experiment: Antimicrobial activity against Enterococcus faecalis ATCC 49532 at 2 mM after overnight incubation by agar diffusion method. The method in brief: as §2
Another experiment relates to Micrococcus luteus. Kind of experiment: Antimicrobial activity against Micrococcus luteus ATCC 10240 at 2 mM after overnight incubation by agar diffusion method. Put shortly: as §2
For experiment [6], the system named is Escherichia coli. Kind of experiment: Antimicrobial activity against Escherichia coli ATCC 25922 at 2 mM after overnight incubation by agar diffusion method. The method in brief: as §2
Another experiment deals with Mycolicibacterium vaccae. Kind of experiment: Antimicrobial activity against Mycobacterium vaccae IMET 10670 at 2 mM after overnight incubation by agar diffusion method. The method in brief:
as §2

Experiment [7] has as its system Staphylococcus aureus. Kind of experiment: Antimicrobial activity against methicillin-resistant Staphylococcus aureus 143/93 at 2 mM after overnight incubation by agar diffusion method. Put shortly:
as §1

The test system of experiment [8] is Enterococcus faecalis. Kind of experiment: Antimicrobial activity against vancomycin-resistant Enterococcus faecalis 1528 at 2 mM after overnight incubation by agar diffusion method. The method in brief:
as §1

In the case of `O=C(NO)OC[C@H]1CN(c2ccc(N3CCOCC3)c(F)c2)C(=O)O1`, the zone of inhibition at 2000 µM with Escherichia coli [1] turned out to be 0 mm; in the experiment on Pseudomonas aeruginosa [2], 0 mm; in the experiment with Pseudomonas aeruginosa [3] it was 0 mm; in the experiment with Bacillus subtilis it was 23 mm; in the experiment on Staphylococcus aureus [4], 18 mm; in the experiment with Enterococcus faecalis [5] it was 22 mm. Besides, the figures for the zone of inhibition at 2000 µM with Micrococcus luteus and with Escherichia coli [6] were 37 mm and 12 mm, respectively.
Take `O=C(NO)OC[C@H]1CN(c2ccc(N3CCSCC3)c(F)c2)C(=O)O1`: the zone of inhibition at 2000 µM worked out at 20 mm with Escherichia coli [1]; 0 mm in the experiment on Pseudomonas aeruginosa [2]; 0 mm in the experiment on Pseudomonas aeruginosa [3]; 16 mm with Bacillus subtilis; 16 mm in the experiment on Staphylococcus aureus [4]; 16 mm in the experiment on Enterococcus faecalis [5]. Moreover, the zone of inhibition at 2000 µM in the experiment on Micrococcus luteus is 33 mm; with Escherichia coli [6] it was 0 mm.
For the molecule `CC(C)(C)OC(=O)N1CCN(c2ccc(N3C[C@H](COC(=O)NO)OC3=O)cc2F)CC1`, the zone of inhibition at 2000 µM in the experiment with Escherichia coli [1] was 0 mm; in the experiment with Pseudomonas aeruginosa [2] it was 0 mm; in the experiment with Pseudomonas aeruginosa [3] it was 0 mm; in the experiment on Bacillus subtilis, 22 mm; in the experiment with Staphylococcus aureus [4], 17 mm; with Enterococcus faecalis [5], 20 mm. In addition, the zone of inhibition at 2000 µM in the experiment on Micrococcus luteus stood at 33 mm; in the experiment with Escherichia coli [6] it was 12 mm.
Take `O=C(O)c1cn(C2CC2)c2cc(N3CCNCC3)c(F)cc2c1=O` [CIPROFLOXACIN]: the zone of inhibition at 2000 µM was determined as 39 mm with Pseudomonas aeruginosa [2]; 35 mm with Pseudomonas aeruginosa [3]; 29.5 mm in the experiment with Bacillus subtilis; 24 mm in the experiment with Staphylococcus aureus [4]; 19 mm with Mycolicibacterium vaccae; 13 mm in the experiment on Enterococcus faecalis [5]. Also, the zone of inhibition at 2000 µM was 0 mm in the experiment with Staphylococcus aureus [7], 0 mm with Micrococcus luteus, 31 mm in the experiment with Escherichia coli [6] and 15 mm with Enterococcus faecalis [8].
`CC(=O)NC[C@H]1CN(c2ccc(N3CCOCC3)c(F)c2)C(=O)O1` [LINEZOLID]: the zone of inhibition at 2000 µM in the experiment with Escherichia coli [1] turned out to be 0 mm; with Pseudomonas aeruginosa [2] it was 10 mm; with Pseudomonas aeruginosa [3], 0 mm; in the experiment with Bacillus subtilis, 31 mm; with Staphylococcus aureus [4], 27 mm; in the experiment with Mycolicibacterium vaccae, 42 mm. In addition, the zone of inhibition at 2000 µM in the experiment with Enterococcus faecalis [5] was 25 mm; in the experiment with Micrococcus luteus, 38 mm; in the experiment with Escherichia coli [6] it was 0 mm.
